Results of several laboratories.
LRRK2 G2019S: Leucine-rich repeat serine/threonine-protein kinase 2 (LRRK2, Homo sapiens, UniProt Q5S007, G2019S)
LRRK2: Leucine-rich repeat serine/threonine-protein kinase 2 (LRRK2, Homo sapiens, UniProt Q5S007)

CCCCC(=O)Nc1ccc(-c2ccc3ncn(CCC)c(=O)c3c2)cn1  remaining binding (LRRK2 G2019S; binding; competition with immobilised ligand; 0.5 µM): 100%
COc1ccc2[nH]c3c4[nH]c5ccc(OC)cc5c4c4c(c3c2c1)C(=O)NC4=O  remaining binding (LRRK2; binding; 1 µM): 2.8%
C=CC(=O)N1CCC([C@@H]2CCNc3c(C(N)=O)c(-c4ccc(Oc5ccccc5)cc4)nn32)CC1  inhibition (LRRK2 G2019S; enzyme activity; inhibitor; 1 µM): 0%
C1=C/COCc2cc(ccc2OCCN2CCCC2)Nc2nccc(n2)-c2cccc(c2)COC/1  remaining binding (LRRK2; binding; 0.1 µM): 100%
CN1CCN(C(=O)c2ccc(NC(=O)Nc3ccc(N(C)c4ccnc(Nc5ccc(CS(C)(=O)=O)cc5)n4)cc3)cc2)CC1  remaining binding (LRRK2; binding; 1 µM): 74%
Cc1cc(S(=O)(=O)N[C@H]2CC[C@H](CN3CCN(c4ccc(C5CCC(=O)NC5=O)cc4F)CC3)CC2)ccc1Nc1ncc(C(F)(F)F)c(N2CCC[C@](C)(O)C2)n1 (stereo partly drawn)  remaining binding (LRRK2 G2019S; binding; competition with immobilised ligand; 1 µM): 4%
C[C@H]1CC[C@H](n2c3cnccc3c3cnc(Nc4ccc5c(n4)CCN(C(=O)CO)C5)nc32)CC1  remaining signal (LRRK2; cell-free assay; 1 µM): 28%
Cc1cc(O)c(-c2ccc([C@@H](C)CN(C)C)cc2)c2c1[nH]c(=O)c1sccc12  inhibition (LRRK2; enzyme activity; inhibitor; 0.1 µM): -15.8%
C[C@]1(O)CCCN(c2nc(Nc3ccc(S(=O)(=O)N[C@H]4CC[C@H](CN5CCN(c6ccc(C7CCC(=O)NC7=O)cc6F)CC5)CC4)cc3F)ncc2C(F)(F)F)C1 (stereo partly drawn)  remaining binding (LRRK2; binding; competition with immobilised ligand; 1 µM): 97%
Cc1ccc(NC(=O)c2ccnc(C(F)(F)F)c2)cc1-c1cc(OCCO)nc(N2CCOCC2)c1  remaining binding (LRRK2 G2019S; binding; 1 µM): 100%
CC#CC(=O)N1CCC[C@H]1c1nc(-c2ccc(C(=O)Nc3ccccn3)cc2)c2c(N)nccn12  inhibition (LRRK2 G2019S; enzyme activity; inhibitor; 1 µM): 0%
CNS(=O)(=O)c1ccc(Nc2ncc(C(F)(F)F)c(N3CCC[C@](C)(O)C3)n2)c(C)c1  remaining binding (LRRK2 G2019S; binding; competition with immobilised ligand; 1 µM): 13%
